*1 amine or outer side, *2 acyl side, *3 side chain or, on linkers, in order; H or OH if unused. Where a SMILES comes first, the peptide text is derived from it. Bridges are numbered along the chain shown (N, C = ends). [ ]: non-standard residue; d: D form. Pro(4S-SH) = O=C([C@@H]1C[C@H](S[*:3])CN1[*:1])[*:2]; Sar = CNCC(=O)O
Legend:
[1] = biological target: T1, Type-1 angiotensin II receptor (Oryctolagus cuniculus, UniProt P34976); experiment: Agonist efficacy assessed from contractile responses on rabbit aorta Angiotensin II receptor, type 1; Not Active; assay type: functional, tissue-based
T1 sequence (P34976 whole entry): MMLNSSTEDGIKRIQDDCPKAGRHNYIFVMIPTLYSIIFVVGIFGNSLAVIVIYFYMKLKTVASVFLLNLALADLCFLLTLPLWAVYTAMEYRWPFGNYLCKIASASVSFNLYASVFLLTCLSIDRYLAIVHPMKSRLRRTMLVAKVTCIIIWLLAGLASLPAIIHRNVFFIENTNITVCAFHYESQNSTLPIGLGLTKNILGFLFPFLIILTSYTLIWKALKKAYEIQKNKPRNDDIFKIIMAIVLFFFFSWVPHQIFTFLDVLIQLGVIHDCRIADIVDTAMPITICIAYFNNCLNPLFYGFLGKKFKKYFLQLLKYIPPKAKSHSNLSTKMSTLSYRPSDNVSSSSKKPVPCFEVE
How it was run: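 Rabbit thoracic aortic rings held in 20-mL baths of Krebs-bicarbonate at 37 °C, gassed with 5% CO2 in oxygen. Resting tension 4.0 g, 90-min equilibration. Peptides added cumulatively until maximal response. EC50 read graphically from the curves as the concentration giving 50% of maximal contraction.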

[2] = biological target: T2, Angiotensin II receptor (AT-1) type-1 (Rattus norvegicus, UniProt P29089+P25095); experiment: In vitro binding affinity to the angiotensin II receptor, type 1 in rat liver
T2 sequence (P29089 whole entry): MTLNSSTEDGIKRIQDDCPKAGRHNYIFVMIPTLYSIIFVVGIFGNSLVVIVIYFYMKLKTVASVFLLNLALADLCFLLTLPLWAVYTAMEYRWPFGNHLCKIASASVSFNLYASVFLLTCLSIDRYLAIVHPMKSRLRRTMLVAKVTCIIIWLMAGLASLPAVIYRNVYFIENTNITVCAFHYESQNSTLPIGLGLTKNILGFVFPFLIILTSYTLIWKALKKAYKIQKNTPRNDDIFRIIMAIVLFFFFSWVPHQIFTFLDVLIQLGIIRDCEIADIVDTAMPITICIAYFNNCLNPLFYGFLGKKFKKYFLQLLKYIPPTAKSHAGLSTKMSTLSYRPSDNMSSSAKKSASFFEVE
T2 sequence (P25095 whole entry): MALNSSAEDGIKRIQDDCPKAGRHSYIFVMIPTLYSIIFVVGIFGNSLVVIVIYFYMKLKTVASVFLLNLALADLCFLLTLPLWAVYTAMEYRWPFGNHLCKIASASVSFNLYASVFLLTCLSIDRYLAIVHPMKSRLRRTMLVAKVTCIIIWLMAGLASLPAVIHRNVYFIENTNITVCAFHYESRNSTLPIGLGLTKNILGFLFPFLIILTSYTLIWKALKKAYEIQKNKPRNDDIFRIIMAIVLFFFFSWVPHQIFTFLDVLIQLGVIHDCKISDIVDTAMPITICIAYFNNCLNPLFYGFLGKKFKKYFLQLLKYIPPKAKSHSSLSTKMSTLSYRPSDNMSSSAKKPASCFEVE
How it was run: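 Buffer: 50 mM NaH2PO4 pH 7.1 with 100 μM bacitracin, 0.2% BSA, 100 mM NaCl, 10 mM MgCl2, 1 mM EGTA. Incubated 1 h at 25 °C, then filtered, and filters counted. IC50 from weighted nonlinear regression to the mass action equation.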

Question: For CNCC(=O)N[C@@H](CCCN=C(N)N)C(=O)N1C[C@@H]2C[C@H]1C(=O)N[C@@H](Cc1ccc(O)cc1)C(=O)N[C@H](C(=O)N[C@@H](Cc1c[nH]cn1)C(=O)N1CCC[C@H]1C(=O)N[C@@H](Cc1ccccc1)C(=O)O)CSS2 (H-[Sar]R[Pro(4S-SH)]YCHPF-OH; disulfide 3-5), which EC50 [1] is on record?
Answer: Not Active

Question: What about the IC50 [2] of the same compound?
Answer: 4.7 µM
